Screens as filed in PubChem.
Rows were chosen to be rich in hits. Some 4.8% of all compounds tested hit in one or more screens of this group.
GPR7 antag: GPR7 receptor antagonists, primary screen, cell-based, fluorescence, single concentration | Neuropeptides B/W receptor type 1 (Homo sapiens), P48145 | GPR7-expressing cells, fluorescence antagonist assay | inhibition, % at 4.4 µM | 1.1% of 290,000 active | AID 1861, 2009; in the data active means inhibition above about 16%, passing the limit was not always enough;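 further: cells stimulated with the agonist NPW; 0% = agonist with vehicle and 100% = vehicle without agonist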
Target sequence (P48145 whole entry, looked up): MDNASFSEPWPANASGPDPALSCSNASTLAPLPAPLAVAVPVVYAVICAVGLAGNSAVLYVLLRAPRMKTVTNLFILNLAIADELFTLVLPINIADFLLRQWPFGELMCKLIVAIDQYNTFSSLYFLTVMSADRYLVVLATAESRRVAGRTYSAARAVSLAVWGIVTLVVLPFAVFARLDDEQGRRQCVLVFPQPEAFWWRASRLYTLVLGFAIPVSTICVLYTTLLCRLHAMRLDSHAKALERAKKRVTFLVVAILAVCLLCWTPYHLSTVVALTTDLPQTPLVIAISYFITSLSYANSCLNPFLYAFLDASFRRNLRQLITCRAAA
T cruzi inh: inhibitors of intracellular T. cruzi growth, primary screen, luminescence, NIH3T3 host cells; T. cruzi beta-gal in NIH3T3, 90 h; inhibition, % (concentration not given with the values); 1.4% of 300,000 active; AID 1885, 2009;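 active means mean inhibition across valid replicates above about 55%, limit read from the data; inconclusive means mean below that limit but half or more replicates reach it; inactive means mean below it, under half of replicates reach it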;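 further: signal also drops with host cell toxicity which is not excluded here; 0% = plate median of DMSO wells and 100% = zero luminescence signal; higher percent means less beta-gal luminescence so fewer parasites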
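System: mouse NIH/3T3 fibroblasts infected with β-gal-expressing T. cruzi Tulahuen C4 / Input: NIH/3T3 cells, 5,000 per well / Buffer or medium: Low-serum DMEM with 2% FBS / Probe or stimulus: 5000 reporter trypomastigotes per well / Schedule: ≥90 h infection period, 3 h prior cell attachment / Measured by: GalScreen luminescence, 60 min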
HSF1 inh: HSF1 inhibitors in luciferase reporter cells, primary screen, cell-based, NIH3T3, luminescence; activity change, negative = inhibition, % at 7.5 µM (by protocol); 0.77% of 300,000 active; NIH3T3-HGL HSE-luciferase, MG132-induced, luminescence 8 h; hits give low values;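 active means more than half of replicate wells show activity change below -50%, luminescence cut by over half; inconclusive means some wells, but at most half, below -50%; inactive means no replicate well below -50%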;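 further: luciferase reports HSF-1 transcriptional activity via heat shock element; 0% = median of DMSO wells and -100% = zero luminescence signal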
Jurkat NFkB inh: inhibitors of induced NF-kB luciferase reporter, primary screen, TCR NF-kB activation inhibitor project, cell-based, luminescence, uHTS. inhibition, % at 4 µM. Jurkat, PMA/ionomycin-induced NF-kB luciferase reporter. 0.53% of 330,000 active; in the data active means inhibition above about 50%
697 NFkB inh: inhibitors of PMA/ionomycin-induced NF-kB reporter, 697 cells, primary screen, B-cell NF-kB inhibitor project, cell-based, luminescence, uHTS. 697 B-cell NF-kB luciferase reporter, 16 h. 0.33% of 330,000 active. inhibition, % at 4 µM; in the data active means inhibition above about 35%
HSF1 activator: HSF-1 activators, primary screen, NIH3T3-HGL cells, MG132 stress, luminescence, single point | NIH3T3-HGL HSF-1 luciferase reporter, 8 h; 100% = twice DMSO control signal | activation, % at 9 µM | 1.7% of 300,000 active;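 active means mean replicate activation of at least 50% with a set share of replicates each reaching 50%; inconclusive means only one of those two conditions met; inactive means mean below 50% and too few replicates reaching it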;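 further: 0% = median of the neutral control wells and 100% = twice that signal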
* hit, by the source's call.

Screening CCC(=O)N1CCN(c2ccc(Cl)cc2NC(=O)Cc2ccccc2)CC1 returned GPR7 antag 17*, Jurkat NFkB inh 23 and 697 NFkB inh 12.
COc1ccc(/C=C2\SC(=S)N(CCC(=O)N(CCO)Cc3ccccc3)C2=O)cc1OC was read as GPR7 antag -20, T cruzi inh 65*, HSF1 inh -26, Jurkat NFkB inh -10, 697 NFkB inh 19 and HSF1 activator -40.
Fc1ccc(C2c3[nH]c4ccccc4c3CCN2Cc2cccn2-c2ncccn2)cc1 (stereo not given) was read as GPR7 antag 6, T cruzi inh 70*, HSF1 inh 3, Jurkat NFkB inh 13, 697 NFkB inh 6 and HSF1 activator -2.
Screening CC(=O)N1CCN(c2ncnc3sc(-c4ccccc4)cc23)CC1 returned GPR7 antag -16, T cruzi inh 4, HSF1 inh -1, Jurkat NFkB inh -1, 697 NFkB inh 7 and HSF1 activator -10.
Screening O=C(C(=O)N1CCN(Cc2ccccc2)CC1)c1c[nH]c2ccccc12 returned Jurkat NFkB inh 27 and 697 NFkB inh 10.
`Cc1nc2ccc(NC(=O)CCS(=O)(=O)c3ccccc3)cc2s1` gave GPR7 antag -4, T cruzi inh -18, HSF1 inh 14, Jurkat NFkB inh -25, 697 NFkB inh -11 and HSF1 activator 31.
Screening CN(C)c1ccc(-c2nc3n(n2)C(c2cccnc2)C2=C(CC(C)(C)CC2=O)N3)cc1 (stereo not given) returned GPR7 antag -8, T cruzi inh 0, HSF1 inh -70*, Jurkat NFkB inh -1, 697 NFkB inh -11 and HSF1 activator -76.
For COc1ccc(C2(C)NC(=O)N(CC(=O)Nc3ccc(-c4nc5ccc(C)cc5s4)cc3)C2=O)cc1 (stereo not given) the results were GPR7 antag -18, T cruzi inh 42, HSF1 inh 13, Jurkat NFkB inh -81, 697 NFkB inh -104 and HSF1 activator 8.
`Cc1cc(C)n(-c2nc(NCCC(C)C)c3c4c(sc3n2)COC(C)(C)C4)n1` gave GPR7 antag 7, T cruzi inh 76*, HSF1 inh -7 and HSF1 activator -4.
For CCOc1ncccc1C(=O)Nc1cc(S(=O)(=O)N2CCCCC2)ccc1C the results were Jurkat NFkB inh -5 and 697 NFkB inh 2.
O=C(CNC1CCN(Cc2ccccc2)CC1)Nc1ccc(S(=O)(=O)N2CCCCC2)cc1 was read as GPR7 antag -2, T cruzi inh 55*, HSF1 inh 1, Jurkat NFkB inh -6, 697 NFkB inh -2 and HSF1 activator 22.
Screening Cc1ccnc(NC(c2cccnc2)c2ccc3cccnc3c2O)c1 (stereo not given) returned GPR7 antag -13, T cruzi inh 17, HSF1 inh -24, Jurkat NFkB inh -2, 697 NFkB inh -37 and HSF1 activator -29.
C1CCC(CNc2c3c(nc4nnnn24)CCCC3)CC1 was read as GPR7 antag -8, T cruzi inh 68*, HSF1 inh -14, Jurkat NFkB inh 1, 697 NFkB inh 6 and HSF1 activator -24.
Screening c1ccc(COc2ccc(OCCN3CCCC3)cc2)cc1 returned GPR7 antag 4, T cruzi inh 55*, HSF1 inh 4, Jurkat NFkB inh -56, 697 NFkB inh -51 and HSF1 activator 8.
For Cn1ccnc1C1CCCCN1Cc1nc(Cc2cccc(C(F)(F)F)c2)no1 (stereo not given) the results were GPR7 antag 5, T cruzi inh -4, HSF1 inh 6, Jurkat NFkB inh -20, 697 NFkB inh -10 and HSF1 activator 3.
